From PubChem BioAssay
This is a sample that favours compounds with a hit; in the whole collection about 4.8% have one here.
697 NFkB inh: inhibitors of the PMA/ionomycin-induced NF-kB reporter in 697 B cells. 697 B-cell NF-kB luciferase reporter, 16 h. inhibition, % at 4 µM. 330,000 compounds, 0.33% hits; in the data active = inhibition above about 35%
HSF-1 act: increases HSF-1 driven luciferase reporter signal; activation, % at 9 µM; NIH3T3-HGL HSF-1 luciferase reporter, MG132, 8 h; 100% = twice DMSO control signal; 300,000 compounds, 1.7% hits;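 active = mean replicate activation of at least 50% with a set share of replicates each reaching 50%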
GPR7 antag: antagonists of human GPR7 (neuropeptides B/W receptor 1) | P48145 | GPR7-expressing cells, fluorescence antagonist assay | inhibition, % at 4.4 µM | 290,000 compounds, 1.1% hits; in the data active = inhibition above about 16%, passing the limit was not always enough;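 also: cells stimulated with the agonist NPW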
Target sequence (P48145 whole entry, looked up): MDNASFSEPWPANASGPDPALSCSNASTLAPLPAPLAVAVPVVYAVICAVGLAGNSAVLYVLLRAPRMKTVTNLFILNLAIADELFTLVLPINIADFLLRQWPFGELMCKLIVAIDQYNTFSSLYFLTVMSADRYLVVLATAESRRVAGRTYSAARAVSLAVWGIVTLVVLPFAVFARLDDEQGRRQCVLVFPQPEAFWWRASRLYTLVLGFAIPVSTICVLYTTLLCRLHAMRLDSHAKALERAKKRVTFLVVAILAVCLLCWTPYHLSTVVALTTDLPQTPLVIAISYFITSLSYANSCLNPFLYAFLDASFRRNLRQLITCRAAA
HSF1 inhib: HSF1 inhibition. activity change, negative = inhibition, % at 7.5 µM (by protocol). 300,000 compounds, 0.77% hits. NIH3T3-HGL HSE-luciferase, MG132-induced, luminescence 8 h; active compounds read low. AID 2098;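 active = more than half of replicate wells show activity change below -50%, luminescence cut by over half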;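 also: luciferase reports HSF-1 transcriptional activity via heat shock element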
Jurkat NFkB inh: lowers PMA/ionomycin-induced NF-kB signal in Jurkat cells | PMA/ionomycin-induced NF-kB luciferase reporter, luminescence | inhibition, % at 4 µM | 330,000 compounds, 0.53% hits | AID 435003; in the data active = inhibition above about 50%
T cruzi inh: T. cruzi replication inhibition; T. cruzi beta-gal in NIH3T3, luminescence, 90 h; inhibition, % (test concentration not listed); 300,000 compounds, 1.4% hits; AID 1885;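 active = mean inhibition across valid replicates above about 55%, limit read from the data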;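 also: signal also drops with host cell toxicity which is not excluded here; higher percent means less beta-gal luminescence so fewer parasites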
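System: NIH/3T3 fibroblasts plus reporter T. cruzi. Medium: DMEM plus 2% FBS. Probe or stimulus: 5000 reporter trypomastigotes per well. Compound: single 50 nL compound addition per well in DMSO. Incubation: co-culture of at least 90 h after 3 h attachment. Detection: GalScreen β-gal luminescence, detergent lysis, 60 min. Evaluation: parasite load inhibition, %.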
Of the large screens only hits and unclear results are named; the others gave an inactive call.

CC(C)c1ccc(/C=C(\c2nc3ccccc3[nH]2)S(=O)(=O)c2ccccc2)cc1	HSF-1 act 102, GPR7 antag 28
CSCCC(NS(=O)(=O)c1ccccc1)C(=O)OC(C)C(=O)Nc1ccc(Cl)cn1 (stereo not given)	none (no result: HSF-1 act, GPR7 antag, HSF1 inhib, T cruzi inh)
CC(C)c1cccc(OCCCCN(C)C)c1	T cruzi inh 65.0
O=C(Cn1cc(C(=O)C2CC2)c2ccccc21)NCc1ccc2c(c1)OCO2	none
O=C(/C=C/c1ccc(F)cc1)NC(=S)N1CCN(c2ccccn2)CC1	HSF-1 act 59
COc1ccc(C(=O)CSc2nc3ccccc3n2CC(=O)c2ccccc2)cc1	none
COc1ccc(C2C(C(=O)c3ccccc3)=C(C)Nc3nc4ccccc4n32)cc1OC (stereo not given)	T cruzi inh inconclusive
O=C(CCc1nnc(CCCCc2ccccc2)o1)NCCc1cccnc1	T cruzi inh 60
Cc1ccccc1CC1(CO)CCCN(C(=O)c2cccc(Cl)c2)C1 (stereo not given)	none
CCN1CCCC1CN(Cc1cc2ccc(C)cc2[nH]c1=O)C(=S)Nc1ccc(OC)cc1 (stereo not given)	none
Cc1ccc(NC(=O)c2cc3cccc([N+](=O)[O-])c3[nH]2)cc1	HSF-1 act 164.5
COc1ccccc1-c1c(C#N)c(N)nc2c1CCc1ccccc1-2	HSF-1 act 59.7
Cc1cc(C(=O)N/N=C/c2ccc([N+](=O)[O-])s2)n[nH]1	T cruzi inh 57
C=CCOc1cccc(/C=C/c2nc3ccccc3c(=O)[nH]2)c1	none
NC(=O)c1c(NC(=O)c2cnccn2)sc2c1CCCC2	none
Cc1cnc(NC(=O)C2CCCO2)s1 (stereo not given)	none
Cc1ccc(N2C(=O)N3[C@H](c4ccc(F)cc4)[C@@H]4C(=O)N(C5CCCCC5)C(=O)[C@@H]4[C@]3(Cc3ccccc3)C2=O)cc1	none
Cc1cccc(/C=N\NC(=O)c2ccc(Cl)cc2)c1O	HSF-1 act 259, T cruzi inh 64
CCOc1ccc(NC(=O)c2cccnc2C(=O)O)cc1	HSF1 inhib -65.8
O[C@@H]1C2CCCC1[C@]1(O)CCCCC1C2 (stereo not given in full)	HSF-1 act 53
C=CCn1c(=O)n(C(=O)OCC)c2cc(Br)ccc21	none
O=C(COc1ccccc1[N+](=O)[O-])N1CCN(S(=O)(=O)c2ccccc2)CC1	none
COc1ccc(NC2CCCN(C(=O)c3ccccc3N3CCOCC3)C2)cc1OC (stereo not given)	none
Cc1ccc2nc(C3CCCN(C(=S)Nc4ccccc4C)C3)[nH]c2c1 (stereo not given)	T cruzi inh 67
FC(F)(F)c1cccc(NC(=S)NCc2ccccn2)c1	HSF-1 act 56.9, GPR7 antag 20.0
Nc1ccc2nc(N3CCOCC3)sc2c1	T cruzi inh 76.0
COc1ccccc1NC(=O)/C=C1\NC(=O)CS1	none
O=C(Nc1ccc(Nc2ccncc2)cc1)c1ccc(Nc2ccnc3ccc([N+](=O)[O-])cc23)cc1[N+](=O)[O-]	none (no result: 697 NFkB inh, Jurkat NFkB inh)
Cc1ccccc1NS(=O)(=O)c1ccc(F)cc1	none
O=C1/C(=C/c2ccc([N+](=O)[O-])cc2)C=C(c2ccccc2)N1c1ccc(O)cc1	HSF-1 act 94.6
CN(C)S(=O)(=O)c1cccc(NC(=S)N/N=C/c2cc(Br)ccc2O)c1	T cruzi inh 57
CC(=O)Oc1ccc(C(=O)Cc2ccc3ccccc3n2)c(O)c1C	HSF-1 act 76.4
Nc1cc(OC(=O)c2ccc(F)cc2)nn1S(=O)(=O)c1ccc(F)cc1	HSF-1 act 76.1
COCC(=O)Nc1ncc(S(=O)(=O)c2ccc([N+](=O)[O-])cc2)s1	none
CN(Cc1ccccc1)C(=O)COC(=O)c1cc(=O)[nH]c2ccccc12	none (no result: HSF-1 act, GPR7 antag, HSF1 inhib, T cruzi inh)
CCOC(=O)C1CCCN(C(=O)c2ccc(S(=O)(=O)NCc3ccco3)cc2)C1 (stereo not given)	none (no result: GPR7 antag)
C[C@@H]1CC[C@]2(C(=O)O[C@@H]3O[C@H](CO)[C@@H](O)[C@H](O)[C@H]3O)CC[C@]3(C)C(=CCC4[C@@]5(C)CC[C@H](O[C@@H]6OC[C@H](O)[C@H](O[C@@H]7O[C@H](CO)[C@@H](O)[C@H](O)[C@H]7O)[C@H]6O)C(C)(C)C5CC[C@]43C)C2[C@]1(C)O (stereo not given in full)	none (no result: HSF-1 act, GPR7 antag, HSF1 inhib, T cruzi inh)
Cc1nc(Nc2nc(CSc3ccc(Cl)cc3)cc(=O)[nH]2)nc2ccccc12	HSF-1 act 60.6
CCOc1ccc(C(=O)NC2=NCCS2)cc1	HSF-1 act 66
CN(C)CCNC(=O)c1ccc2c(=O)n(Cc3ccc(Cl)cc3)c(=S)[nH]c2c1	none
Cc1ccc(CN2C3=NCCCN3c3ccccc32)cc1	none (no result: HSF-1 act, HSF1 inhib, T cruzi inh)
CN(C)c1ccc(N/C=C/C(=O)c2ccc(F)cc2)cc1	T cruzi inh 59.8
O=S(=O)(Nc1ccc2c(c1)OCCO2)c1cccs1	HSF1 inhib -63
Cc1c(O)ccc(/C(Cc2ccc3ccccc3n2)=N\O)c1O	HSF-1 act 69.6
CCOC(=O)N1CCN(C(=O)CS(=O)(=O)c2cn(Cc3ccc(F)cc3)c3ccccc23)CC1	HSF-1 act 96.1 (no result: GPR7 antag)
Oc1ccc(-c2nc3ccccc3s2)c(O)c1	HSF-1 act 60.8
Cc1ccc(NC(=O)N(Cc2ccco2)Cc2cc3cc(C)cc(C)c3nc2Cl)cc1	T cruzi inh 55.8 (no result: 697 NFkB inh, Jurkat NFkB inh)
C(=N\N1CCN(Cc2cccc3ccccc23)CC1)/c1cccnc1	HSF-1 act 62.1
O=C(COC(=O)Cc1ccc(S(=O)(=O)N2CCOCC2)s1)Nc1ccc([N+](=O)[O-])cc1	none (no result: HSF-1 act, GPR7 antag, HSF1 inhib, T cruzi inh)
O=C(CNCCc1ccccc1)Nc1ccc(C(=O)N2CCCCC2)cc1	none
CC(C)c1ccc(C2/C(=C(/O)c3ccc(F)cc3)C(=O)C(=O)N2CCCN2CCOCC2)cc1 (stereo not given)	none
CCOc1ccc(NC(=O)C(=O)NCCCn2ccnc2)cc1	none
Cc1cc(C)c(S(=O)(=O)/N=C2\C=C(Nc3ccc(C(=O)O)cc3)C(=O)c3ccccc32)c(C)c1	HSF1 inhib -87
CC1=[N+](C)c2ccc3ccccc3c2C1(C)C	T cruzi inh 69.4
Cc1ccc(-n2c(C)cc(/C=N/NC(N)=S)c2C)cc1	T cruzi inh 65
Nc1c(C(=O)Nc2ccc3c(c2)OCCO3)nnn1Cc1cccc(Br)c1	none (no result: GPR7 antag)
CC(=O)Nc1ccc(-c2nnn(CC(=O)Nc3ccc4c(c3)OCO4)n2)cc1Cl	HSF1 inhib -59
CN(C)S(=O)(=O)c1cc(NC(=O)CNCc2ccccc2)ccc1Cl	none
CCN(CC)CCCN1C(=O)c2oc3ccccc3c(=O)c2C1c1cccc(OC)c1OC (stereo not given)	HSF-1 act 67
COc1ccc(S(=O)(=O)N(C)c2ccc(C(=O)NCc3ccccn3)cc2)cc1	HSF-1 act 68
C=CCOc1ccc(C2CC(C)=NN2c2ccccc2)cc1 (stereo not given)	none
COc1ccc(C(=O)Nc2cccc(C)c2)cc1	HSF-1 act 62
COc1ccccc1NC(CC(=O)c1ccccc1)C(=O)OCC(=O)c1ccc(C)cc1 (stereo not given)	none
